Screens from PubChem.
MEKK3 PB1 HTS = MEKK3-MEK5 PB1 interaction, increase or decrease; Q99759; bead-based flow cytometry, Alexa488-MEK5 binding to MEKK3; actives lie on both sides; 0 = blocked by unlabeled MEK5, 100 = vehicle; binding response (% of control), % at 10 µM; 290,000 tested, 1.4% active; AID 1529;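 active = binding response more than 3 SD above or below the average of its plate-row segment, actives on both sides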;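 also: Alexa488 bead fluorescence after subtracting the streptavidin-only scavenger bead signal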
ABCG2 inh = human ABCG2 inhibition, ABCB1 as counter-screen. Q9UNQ0. IgMXP3 cells, JC-1 efflux, flow cytometry. inhibition, % at 6.6 µM. 190,000 tested, 0.1% active. AID 1325;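 active = inhibition above 80%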;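 also: 0% = DMSO and 100% = nicardipine control wells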
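Assay system – ABCG2 IgMXP3 and barcoded ABCB1 CCRF-Adr cell mix · Input – 3 million cells/mL in well · Reagent – JC-1 fluorescent substrate · Compound – single test compound dose, 6.6 µM final · Timing – 10 min exposure at 25 °C with rotation, no wash · Detection – flow cytometry of retained JC-1 fluorescence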
MEKK2wt PB1 HTS = raises or lowers MEK5 binding to wildtype human MEKK2 PB1 domain; bead flow cytometry, Alexa488-MEK5 binding to MEKK2 WT; actives lie on both sides; binding response (% of control), % at 10 µM; 290,000 tested, 1.1% active; AID 1531; in the data active = binding response below about 67% or above about 130%
WT yeast gro inh = growth inhibition of WT yeast, mitochondrial fusion screen; inhibition, % at 10 µM; mitochondrial fusion phenotypic screen, WT strain; AID 1362; 190,000 tested, 2.1% active; in the data active = inhibition above about 58%; tested in S. cerevisiae
ABCB1 inh = blocks JC-1 efflux by human ABCB1 transporter | P08183 | CCRF-Adr cells, flow cytometry | inhibition, % at 6.6 µM | 190,000 tested, 0.067% active; in the data active = inhibition above about 40%;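 also: 0% = vehicle and 100% = reference inhibitor; higher value means more JC-1 retained so stronger ABCB1 efflux block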
Target sequence (P08183 whole entry, looked up): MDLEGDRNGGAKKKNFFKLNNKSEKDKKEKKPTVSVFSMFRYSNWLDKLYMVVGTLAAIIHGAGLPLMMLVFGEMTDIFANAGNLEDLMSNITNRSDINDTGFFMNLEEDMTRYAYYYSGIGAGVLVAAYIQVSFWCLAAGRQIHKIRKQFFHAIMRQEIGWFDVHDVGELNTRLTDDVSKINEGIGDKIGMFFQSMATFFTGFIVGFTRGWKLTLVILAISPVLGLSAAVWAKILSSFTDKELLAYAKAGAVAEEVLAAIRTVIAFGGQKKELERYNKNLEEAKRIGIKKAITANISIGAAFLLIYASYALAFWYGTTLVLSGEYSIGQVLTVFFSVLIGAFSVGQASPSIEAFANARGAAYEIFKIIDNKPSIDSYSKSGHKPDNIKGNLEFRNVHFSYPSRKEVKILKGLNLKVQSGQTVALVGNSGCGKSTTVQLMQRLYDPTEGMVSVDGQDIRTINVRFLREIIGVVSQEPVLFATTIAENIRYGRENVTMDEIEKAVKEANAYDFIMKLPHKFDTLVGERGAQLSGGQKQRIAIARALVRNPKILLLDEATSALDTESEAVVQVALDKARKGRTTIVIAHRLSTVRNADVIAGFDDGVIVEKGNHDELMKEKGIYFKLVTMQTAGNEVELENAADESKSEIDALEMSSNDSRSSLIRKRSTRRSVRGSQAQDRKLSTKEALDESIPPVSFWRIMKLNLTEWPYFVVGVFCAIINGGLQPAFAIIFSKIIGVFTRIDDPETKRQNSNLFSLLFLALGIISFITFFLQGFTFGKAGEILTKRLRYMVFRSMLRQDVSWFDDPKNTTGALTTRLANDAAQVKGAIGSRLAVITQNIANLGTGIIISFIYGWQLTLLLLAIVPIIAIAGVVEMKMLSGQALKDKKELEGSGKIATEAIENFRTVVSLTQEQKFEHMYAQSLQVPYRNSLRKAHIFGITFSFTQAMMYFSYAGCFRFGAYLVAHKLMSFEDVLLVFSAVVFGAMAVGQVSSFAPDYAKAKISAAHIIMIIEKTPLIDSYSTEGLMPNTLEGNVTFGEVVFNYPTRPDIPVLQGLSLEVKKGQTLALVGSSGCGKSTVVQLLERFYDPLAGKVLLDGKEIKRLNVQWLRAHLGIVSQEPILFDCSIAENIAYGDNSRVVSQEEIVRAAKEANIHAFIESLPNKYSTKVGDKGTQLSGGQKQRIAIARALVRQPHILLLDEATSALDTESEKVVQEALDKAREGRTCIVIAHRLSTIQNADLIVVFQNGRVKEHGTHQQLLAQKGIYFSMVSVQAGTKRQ
MEKK2 mut-MEK5 = signal of MEK5 binding to mutant human MEKK2 PB1 domain | bead flow cytometry, Alexa488-MEK5 binding to MEKK2 mutant | percent response, % at 10 µM | 290,000 tested, 0.35% active; in the data active = percent response above about 24%, passing the limit was not always enough
MEKK2wt confirm = raises or lowers MEK5 binding to wildtype human MEKK2, retest; 5,900 tested, 2.4% active; shares compounds with MEKK3 PB1 HTS; binding response (% of control), % at 10 µM; bead flow cytometry, Alexa488-MEK5 binding to MEKK2 WT; actives lie on both sides; in the data active = binding response below about 16% or above about 210%; inactive = in between
MEKK2mut-MEK5 = signal of MEK5 binding to mutant human MEKK2, retest; shares compounds with MEKK3 PB1 HTS; bead flow cytometry, Alexa488-MEK5 binding to MEKK2 mutant; percent response, % at 10 µM; 5,900 tested, 2% active; AID 1893; in the data active = percent response mostly above about 71%, no sharp cut-off; inactive = mostly below about 38%;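 also: higher means compound restores mutant binding toward wildtype level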
MEKK3-MEK5 inh = confirmation of inhibitors of MEK5 binding to human MEKK3; shares compounds with MEKK3 PB1 HTS; bead flow cytometry, Alexa488-MEK5 binding to MEKK3; stronger effect = lower value; binding response (% of control), % at 10 µM; 5,900 tested, 1.8% active; AID 1894;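 active = binding response below 72% of control, or above a set upper limit, though filed actives all read lower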;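 also: 100% = DMSO only wells and 0% = binding blocked by excess unlabeled MEK5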
Numbers without * were called inactive; . = not tested or not shown; [ ] = another dose, or the depositor's remark. The list is not random: actives were taken first. Their share in the collection is about 3.5%.

SMILES	MEKK3 PB1 HTS	ABCG2 inh	MEKK2wt PB1 HTS	WT yeast gro inh	ABCB1 inh	MEKK2 mut-MEK5	MEKK2wt confirm	MEKK2mut-MEK5	MEKK3-MEK5 inh
Cc1cc(C(=O)OCC(=O)Nc2ccccc2F)c(C)o1	112	9	118	-5	1	9	.	.	.
COc1ccc(CCNC(=O)C(=O)NCc2ccccn2)cc1	135*	0	117	14	0	5	98	-7	98
NC(=O)COc1ccc(-c2noc(COc3ccccc3[N+](=O)[O-])n2)cc1	132*	3	119	2	0	1	96	1	100
CN(C)CCNC(=O)c1cc2c(s1)-c1ccccc1OC2	112	1	132	-1	0	24*	108	2	99
Cc1nc(N2CCN(c3ccccn3)CC2)c2c(C)c(C(=O)N3CCN(c4ccccc4F)CC3)sc2n1	93	.	88	.	.	-9	.	.	.
COc1ccc2c(c1)C1NC(=S)NC(C)(O2)C1C(=O)Nc1ccc(Cl)cc1 (stereo not drawn)	120	1	100	-3	0	-1	.	.	.
CCN(c1ccccc1)S(=O)(=O)c1cc(C(=O)Nc2ccccc2Cl)ccc1F	66*[inhibitor]	1	100	-13	0	1	92	-3	100
Cc1ccccc1NC(=O)C1(NC(=O)c2cccc(N3C(=O)CSC3c3ccccc3)c2)CCCCC1 (stereo not drawn)	122*	-3	103	1	1	6	103	1	101
Cc1cc(=O)[nH]n(CCO)c1=O	103	.	106	.	.	7	.	.	.
O=C(COC(=O)C1(c2cccc(F)c2)CCCC1)NCc1ccc2c(c1)OCO2	132*	7	106	3	1	0	104	-2	99
NC(N)=N/N=C/c1ccc(OCc2ccc(Cl)cc2)cc1	96	18	183*	82	1	29*	205	56	106
CSc1scc2c1-c1nc(SCC(=O)C(C)(C)C)ncc1CC2	66*[inhibitor]	.	68	.	.	-34	102	1	105
Cc1ccc(S(=O)(=O)Oc2ccccc2/C=N/NC(N)=S)cc1	97	3	97	-10	1	-3	.	.	.
CCCCCc1cc(=O)oc2c(C(CCN(CC)CC)c3ccc(OC)cc3)c(OC)cc(OC)c12 (stereo not drawn)	86	.	182*	.	.	29*	167	34	97
Cc1ccc(-c2ocnc2C(=O)N2CCOCC2)cc1	105	.	104	.	.	2	.	.	.
O=C(O)CCCC(=O)Nc1ccc(Oc2ncnc3cc(Cl)ccc23)nc1	128*	.	128	.	.	26	98	-1	99
C(#Cc1ccccc1)C[N+]1(CC#Cc2cccc3ccccc23)CCOCC1	103	-1	154*	19	0	1	145	24	104
Cc1ccc(-n2c(SCC(=O)N3CCCCC3)nc(O)c(Cc3ccccc3)c2=O)cc1	100	.	97	.	.	3	.	.	.
O=C(NCc1ccc(Cl)cc1)C(=O)NCC1OCCN1S(=O)(=O)c1cccs1 (stereo not drawn)	111	4	105	11	1	9	.	.	.
Cc1ccc(C(C)(O)CS(=O)(=O)Cc2ccccc2Cl)cc1 (stereo not drawn)	104	.	101	.	.	-1	.	.	.
CN(C)c1ncc(C2=C(Cl)C(=O)C(N3CCCC3)=C(Cl)C2=O)s1	87	-1	89	-10	0	-6	.	.	.
CCCc1cc(=O)oc2cc(C)cc(OCC(=O)N3CCC(C(=O)O)CC3)c12	101	.	101	.	.	4	.	.	.
CCOC(=O)c1cnn(CCOC(=O)C(C)(C)C)c1NC(=O)C(C)(C)C	2.0*[inhibitor]	1	0.0*[inhibitor]	-10	1	-25	98	-6	101
COc1ccc(N2C(=O)C3C4c5ccccc5C(C=Nc5ccc(C)cc5C)(c5ccccc54)C3C2=O)cc1 (stereo not drawn)	98	.	90	.	.	-3	.	.	.
O=C(CCN1C(=O)COc2ccccc21)NCCCN1CCc2ccccc2C1	87	1	93	-6	0	-5	.	.	.
SMILES	MEKK3 PB1 HTS	ABCG2 inh	MEKK2wt PB1 HTS	WT yeast gro inh	ABCB1 inh	MEKK2 mut-MEK5	MEKK2wt confirm	MEKK2mut-MEK5	MEKK3-MEK5 inh
O=C(CC(C(=O)O)c1ccc(Cl)cc1)c1ccc(Br)cc1 (stereo not drawn)	108	.	106	.	.	6	.	.	.
CNS(=O)(=O)c1ccc2c(c1)NC(=O)C1CCCN21 (stereo not drawn)	153*	-6	110	4	-1	0	103	3	101
Cc1ccccc1OCCn1cc(/C=C(\C#N)C(=O)NCc2ccco2)c2ccccc21	75*[inhibitor]	2	67	1	0	-2	101	-2	103
Cn1c(-c2c(N)n(-c3ccccc3)c3nc4ccccc4nc23)nc2ccccc21	68*[inhibitor]	4	93	59*	1	1	106	-2	106
COc1ccc(C(CCNC(C)c2ccccc2)c2ccc(F)cc2)cc1 (stereo not drawn)	107	4	156*	59*	2	46	124	6	103
COc1ccccc1CC1(C)NC(=O)N(CC(=O)Nc2cc(C)on2)C1=O (stereo not drawn)	103	14	100	-15	0	3	.	.	.
COc1cc(CN2CCCC(N3CCN(c4ccccc4C)CC3)C2)ccc1O (stereo not drawn)	106	.	107	.	.	13	.	.	.
CC(=O)c1cccc(NS(=O)(=O)c2ccc3c(c2)N(C(C)=O)CCO3)c1	99	.	103	.	.	3	.	.	.
COC(=O)c1cc(-c2ccc(S(=O)(=O)N3CCCC3)cc2)c(C(F)(F)F)s1	87	.	88	.	.	-25	.	.	.
Cc1ccc(Nc2cc(C)nc(NCc3ccccc3)n2)cc1	116	3	151*	65	0	6	183	40	108
COc1ccc(C(O)c2ncc(C(F)(F)F)cc2Cl)cc1 (stereo not drawn)	99	.	102	.	.	1	.	.	.
CCN(CC)c1ccc2nc3c4ccccc4c(=O)cc-3oc2c1	89	.	53*[inhibitor]	.	.	-26	76	-14	96
CN(C)c1ccc(C(CN)c2c[nH]c3ccccc23)cc1 (stereo not drawn)	69*[inhibitor]	3	110	16	1	0	131	18	97
COc1ccc(N2CCN(C(CNC(=O)C(=O)NCC3CCCO3)c3ccco3)CC2)cc1 (stereo not drawn)	132*	4	114	10	1	1	105	0	102
Cn1c(=O)[nH]c(=O)c2c1nc(SCC(=O)O)n2Cc1ccccc1	102	.	105	.	.	27*	106	4	104
COc1ccc(C(=O)NCCC2=CCCCC2)cc1	131*	3	107	5	0	1	100	-9	97
COc1cc(C2C(C#N)=C(N)N(N(C)C)C3=C2C(=O)CC(C)(C)C3)cc(OC)c1OC (stereo not drawn)	105	.	100	.	.	1	.	.	.
